Measurements published in ChEMBL document CHEMBL3585281, “Antibacterial Labdane Diterpenoids from Vitex vestita” (2015).

Tests used:
Type in all cases: functional
Enterococcus gallinarum [1] = test: Antibacterial activity against Enterococcus gallinarum N492 after 18 hrs by agar dilution method; details: N492, 18 h
Summary of the method: (§1)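 Agar-dilution MIC against Gram-positive strains. Compounds in DMSO, geometric dilutions giving final 100−0.75 mg/L in Mueller Hinton agar. Strains grown 18 h at 37 °C in trypticase soy broth, diluted in sterile water, spotted by Steers inoculator (about 1000 UFC/spot). Plates incubated 18 h at 37 °C; DMSO blank; ofloxacin positive control. MIC = lowest concentration with no visible growth.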

[2] = test system: Staphylococcus saprophyticus; test: Antibacterial activity against Staphylococcus saprophyticus E260 after 18 hrs by agar dilution method; details: E260, 18 h; summary of the method: as §1
Enterococcus faecalis [3] = test: Antibacterial activity against Enterococcus faecalis N520 after 18 hrs by agar dilution method; details: N520, 18 h; summary of the method: as §1
Bacillus cereus [4] = test: Antibacterial activity against Bacillus cereus N258 after 18 hrs by agar dilution method; details: N258, 18 h; summary of the method: as §1
Listeria monocytogenes [5] = test: Antibacterial activity against Listeria monocytogenes CIP 103575 after 18 hrs by agar dilution method; details: CIP 103575, 18 h; summary of the method: as §1
Listeria monocytogenes [6] = test: Antibacterial activity against Listeria monocytogenes N836 after 18 hrs by agar dilution method; details: N836, 18 h; summary of the method: as §1
Enterococcus gallinarum [7] = test: Antibacterial activity against Enterococcus gallinarum N489 after 18 hrs by agar dilution method; details: N489, 18 h; summary of the method: as §1
Corynebacterium striatum = test: Antibacterial activity against Corynebacterium striatum N840 after 18 hrs by agar dilution method; details: N840, 18 h; summary of the method: as §1
Streptococcus agalactiae = test: Antibacterial activity against Streptococcus agalactiae CIP 103227 after 18 hrs by agar dilution method; details: ATCC 13813, 18 h; summary of the method: as §1
Listeria monocytogenes [8] = test: Antibacterial activity against Listeria monocytogenes N851 after 18 hrs by agar dilution method; details: N851, 18 h; summary of the method: as §1
[9] = test system: Staphylococcus lugdunensis; test: Antibacterial activity against Staphylococcus lugdunensis ATCC 43809 after 18 hrs by agar dilution method; details: ATCC 43809, 18 h; summary of the method: as §1
Enterococcus faecium [10] = test: Antibacterial activity against Enterococcus faecium N507 after 18 hrs by agar dilution method; details: N507, 18 h; summary of the method: as §1
Enterococcus durans = test: Antibacterial activity against Enterococcus durans CIP 104999 after 18 hrs by agar dilution method; details: CIP 104999, 18 h; summary of the method: as §1
Enterococcus faecalis [11] = test: Antibacterial activity against Enterococcus faecalis N491 after 18 hrs by agar dilution method; details: N491, 18 h; summary of the method: as §1
Enterococcus faecalis [12] = test: Antibacterial activity against Enterococcus faecalis CIP 104676 after 18 hrs by agar dilution method; details: CIP 104676, 18 h; summary of the method: as §1
Staphylococcus aureus [13] = test: Antibacterial activity against Staphylococcus aureus CIP 483 after 18 hrs by agar dilution method; details: CIP 483, 18 h; summary of the method: as §1
Bacillus spizizenii = test: Antibacterial activity against Bacillus subtilis ATCC 6633 after 18 hrs by agar dilution method; details: ATCC 6633, 18 h; summary of the method: as §1
Enterococcus faecium [14] = test: Antibacterial activity against Enterococcus faecium N823 after 18 hrs by agar dilution method; details: N823, 18 h; summary of the method: as §1
Enterococcus avium = test: Antibacterial activity against Enterococcus avium CIP 104053 after 18 hrs by agar dilution method; details: CIP 104053, 18 h; summary of the method: as §1
Bacillus cereus [15] = test: Antibacterial activity against Bacillus cereus N349 after 18 hrs by agar dilution method; details: N349, 18 h; summary of the method: as §1
Staphylococcus aureus [16] = test: Antibacterial activity against Staphylococcus aureus ATCC 9144 oxford after 18 hrs by agar dilution method; summary of the method: as §1
Staphylococcus aureus [17] = test: Antibacterial activity against Staphylococcus aureus CIP 5710 after 18 hrs by agar dilution method; details: CIP 5710, 18 h; summary of the method: as §1
Staphylococcus aureus [18] = test: Antibacterial activity against Staphylococcus aureus CIP 53154 after 18 hrs by agar dilution method; details: CIP 53154, 18 h; summary of the method: as §1
Listeria innocua = test: Antibacterial activity against Listeria innocua E044 after 18 hrs by agar dilution method; details: E044, 18 h; summary of the method: as §1
Listeria monocytogenes [19] = test: Antibacterial activity against Listeria monocytogenes N783 after 18 hrs by agar dilution method; details: N783, 18 h; summary of the method: as §1
Mammaliicoccus sciuri = test: Antibacterial activity against Staphylococcus sciuri N993 after 18 hrs by agar dilution method; details: N993, 18 h; summary of the method: as §1
Enterococcus faecium [20] = test: Antibacterial activity against Enterococcus faecium N733 after 18 hrs by agar dilution method; details: N733, 18 h; summary of the method: as §1
Enterococcus faecalis [21] = test: Antibacterial activity against Enterococcus faecalis N518 after 18 hrs by agar dilution method; details: N518, 18 h; summary of the method: as §1
[22] = test system: Staphylococcus saprophyticus; test: Antibacterial activity against Staphylococcus saprophyticus CIP 76125 after 18 hrs by agar dilution method; details: CIP 76125, 18 h; summary of the method: as §1
[23] = test system: Staphylococcus epidermidis; test: Antibacterial activity against Staphylococcus epidermidis CIP 53124 after 18 hrs by agar dilution method; details: CIP 53124, 18 h; summary of the method: as §1
Enterococcus faecium [24] = test: Antibacterial activity against Enterococcus faecium CIP 107387 after 18 hrs by agar dilution method; details: CIP 107387, 18 h; summary of the method: as §1
Staphylococcus aureus [25] = test: Antibacterial activity against Staphylococcus aureus ATCC 25923 after 18 hrs by agar dilution method; details: ATCC 25923, 18 h; summary of the method: as §1
[26] = test system: Enterococcus casseliflavus; test: Antibacterial activity against Enterococcus casseliflavus N487 after 18 hrs by agar dilution method; details: N487, 18 h; summary of the method: as §1
Bacillus cereus [27] = test: Antibacterial activity against Bacillus cereus N190 after 18 hrs by agar dilution method; details: N190, 18 h; summary of the method: as §1
[28] = test system: Staphylococcus intermedius; test: Antibacterial activity against Staphylococcus intermedius N987 after 18 hrs by agar dilution method; details: N987, 18 h; summary of the method: as §1
[29] = test system: Enterococcus casseliflavus; test: Antibacterial activity against Enterococcus casseliflavus CIP 103018 after 18 hrs by agar dilution method; details: CIP 103018, 18 h; summary of the method: as §1
Enterococcus hirae = test: Antibacterial activity against Enterococcus hirae CIP 5855 after 18 hrs by agar dilution method; details: CIP 5855, 18 h; summary of the method: as §1
Enterococcus gallinarum [30] = test: Antibacterial activity against Enterococcus gallinarum CIP 105985 after 18 hrs by agar dilution method; details: CIP 105985, 18 h; summary of the method: as §1
[31] = test system: Staphylococcus haemolyticus; test: Antibacterial activity against Staphylococcus haemolyticus CIP 8156 after 18 hrs by agar dilution method; details: CIP 8156, 18 h; summary of the method: as §1
Staphylococcus aureus [32] = test: Antibacterial activity against Staphylococcus aureus CIP 53156 after 18 hrs by agar dilution method; details: CIP 53156, 18 h; summary of the method: as §1
Staphylococcus aureus [33] = test: Antibacterial activity against Staphylococcus aureus CRBIP 2121 after 18 hrs by agar dilution method; details: CRBIP 2121, 18 h; summary of the method: as §1
Enterococcus faecium [34] = test: Antibacterial activity against Enterococcus faecium CIP 103014 after 18 hrs by agar dilution method; details: CIP 103014, 18 h; summary of the method: as §1
Staphylococcus aureus [35] = test: Antibacterial activity against Staphylococcus aureus CIP 7625 after 18 hrs by agar dilution method; details: CIP 7625, 18 h; summary of the method: as §1
Bacillus cereus [36] = test: Antibacterial activity against Bacillus cereus CIP 6624 after 18 hrs by agar dilution method; details: CIP 6624, 18 h; summary of the method: as §1
Enterococcus faecium [37] = test: Antibacterial activity against Enterococcus faecium N490 after 18 hrs by agar dilution method; details: N490, 18 h; summary of the method: as §1
Enterococcus faecalis [38] = test: Antibacterial activity against Enterococcus faecalis CIP 103214 after 18 hrs by agar dilution method; details: CIP 103214, 18 h; summary of the method: as §1
HCT-116 [39] = test: Cytotoxicity against human HCT116 cells assessed as growth inhibition at 10^-5 M after 72 hrs by MTS assay relative to control; details: HCT-116, 72 h, read-out: GI
Summary of the method: (§2)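 Cells from ATCC; HCT-116 grown in RPMI 1640 and MRC5 in DMEM, each with 10% FCS and 1% glutamine, 37 °C, 5% CO2. Seeded at 2.5 × 10^3 cells/well, cultured 24 h, then exposed to compounds at 1 and 10 μM final for 72 h. MTS read-out, absorbance 490 nm; percent index from treated/control OD490 × 100, three experiments.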

MRC5 [40] = test: Cytotoxicity against human MRC5 cells assessed as growth inhibition at 10^-6 M after 72 hrs by MTS assay relative to control; details: MRC5, 72 h, read-out: GI; summary of the method: as §2
HCT-116 [41] = test: Cytotoxicity against human HCT116 cells assessed as growth inhibition at 10^-6 M after 72 hrs by MTS assay relative to control; details: HCT-116, 72 h, read-out: GI; summary of the method: as §2
MRC5 [42] = test: Cytotoxicity against human MRC5 cells assessed as growth inhibition at 10^-5 M after 72 hrs by MTS assay relative to control; details: MRC5, 72 h, read-out: GI; summary of the method: as §2

O=C(N[C@H](CO)[C@H](O)c1ccc([N+](=O)[O-])cc1)C(Cl)Cl [CHLORAMPHENICOL]
12 µM: MIC (Listeria monocytogenes [6]) | MIC (Enterococcus gallinarum [7]) | MIC [9] | MIC (Enterococcus durans) | MIC (Enterococcus faecalis [11]) | MIC (Staphylococcus aureus [13]) | MIC (Bacillus spizizenii) | MIC (Enterococcus avium) | MIC (Staphylococcus aureus [16]) | MIC (Staphylococcus aureus [17]) | MIC (Staphylococcus aureus [18]) | MIC (Listeria innocua) | MIC (Listeria monocytogenes [19]) | MIC (Mammaliicoccus sciuri) | MIC (Enterococcus faecium [20]) | MIC (Enterococcus faecium [24]) | MIC (Enterococcus hirae) | MIC (Enterococcus gallinarum [30]) | MIC (Staphylococcus aureus [32]) | MIC (Staphylococcus aureus [33]) | MIC (Enterococcus faecium [37])
200 µM: MIC (Enterococcus faecalis [3]) | MIC (Enterococcus faecalis [12])
25 µM: MIC (Enterococcus gallinarum [1]) | MIC [2] | MIC (Listeria monocytogenes [5]) | MIC (Listeria monocytogenes [8]) | MIC (Enterococcus faecium [10]) | MIC (Enterococcus faecium [14]) | MIC (Enterococcus faecalis [21]) | MIC [22] | MIC (Staphylococcus aureus [25]) | MIC [26] | MIC [28] | MIC [29] | MIC (Enterococcus faecium [34]) | MIC (Staphylococcus aureus [35]) | MIC (Enterococcus faecalis [38])
3 µM: MIC (Streptococcus agalactiae)
50 µM: MIC (Corynebacterium striatum)
6 µM: MIC (Bacillus cereus [4]) | MIC (Bacillus cereus [15]) | MIC [23] | MIC (Bacillus cereus [27]) | MIC [31] | MIC (Bacillus cereus [36])

C=C1C[C@@H](O)[C@H]2C(C)(C)CCC[C@]2(C)[C@H]1CCC1=CC(=O)OC1O (stereo not given in full)
28%: inhibition of growth at 10 µM (MRC5 [42])
0%: inhibition of growth at 1 µM (HCT-116 [41])
5%: inhibition of growth at 1 µM (MRC5 [40])
38%: inhibition of growth at 10 µM (HCT-116 [39])

CC1COc2c(N3CCN(C)CC3)c(F)cc3c(=O)c(C(=O)O)cn1c23 (stereo not given) [OFLOXACIN]
11 µM: MIC (Enterococcus gallinarum [1]) | MIC (Listeria innocua) | MIC (Enterococcus faecalis [21]) | MIC [26] | MIC [29] | MIC (Enterococcus gallinarum [30])
177 µM: MIC (Enterococcus faecium [24]) | MIC (Staphylococcus aureus [33])
≤ 0.2 µM: MIC (Bacillus spizizenii)
89 µM: MIC [28]
6 µM: MIC (Listeria monocytogenes [5]) | MIC (Listeria monocytogenes [6]) | MIC (Enterococcus gallinarum [7]) | MIC (Listeria monocytogenes [8]) | MIC (Enterococcus faecalis [11]) | MIC (Enterococcus avium) | MIC (Listeria monocytogenes [19]) | MIC (Enterococcus faecium [37])
354 µM: MIC (Enterococcus faecalis [3]) | MIC (Enterococcus faecium [10]) | MIC (Enterococcus faecium [14])
3 µM: MIC [2] | MIC [9] | MIC (Enterococcus faecalis [12]) | MIC (Mammaliicoccus sciuri) | MIC [22] | MIC (Enterococcus hirae) | MIC (Enterococcus faecalis [38])
22 µM: MIC (Enterococcus faecium [34])
1.4 µM: MIC (Streptococcus agalactiae) | MIC (Enterococcus durans) | MIC (Bacillus cereus [15]) | MIC [23] | MIC (Staphylococcus aureus [25]) | MIC (Staphylococcus aureus [35])
0.7 µM: MIC (Bacillus cereus [4]) | MIC (Staphylococcus aureus [13]) | MIC (Staphylococcus aureus [16]) | MIC (Staphylococcus aureus [17]) | MIC (Staphylococcus aureus [18]) | MIC (Bacillus cereus [27]) | MIC [31] | MIC (Staphylococcus aureus [32]) | MIC (Bacillus cereus [36])
> 354 µM: MIC (Corynebacterium striatum) | MIC (Enterococcus faecium [20])

C=C1C[C@@H](O)[C@H]2C(C)(C)CCC[C@]2(C)[C@H]1C[C@H](O)C1=CC(=O)OC1O (stereo not given in full)
0%: inhibition of growth at 1 µM (MRC5 [40]) | inhibition of growth at 1 µM (HCT-116 [41]) | inhibition of growth at 10 µM (MRC5 [42])
66%: inhibition of growth at 10 µM (HCT-116 [39])
